Test results reported in ChEMBL document CHEMBL3526065, “Metabolism of [6]-shogaol in mice and in cancer cells” (Drug Metab Dispos, 2012).
Each block holds one compound with its values, some of them ahead of it.

Legend:
NCI-H1299 [1] = experiment: Induction of apoptosis in human H1299 cells assessed as apoptotic cells at 10 uM after 24 hrs by TUNEL assay; format: functional
Procedure, shortened: (§1)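 HCT-116 or H-1299 cells seeded at 1.0 × 10⁵/well, after 24 h exposed for 24 h to compound (10–80 μM) or DMSO control. Cells were proteinase K-pretreated, formaldehyde-fixed, and slide-mounted for peroxidase TUNEL staining. Ten fields per slide counted at 400×; brown-nucleus cells given as percentage of total cells; mean ± S.E., n = 10.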

[2] = Drug recovery in C57BL/6J mouse urine assessed as glucuronidated form of metabolite formation at 200 mg/kg, po by LC/MS analysis; format: ADME, organism-based; parameters: dose 200 mg/kg, route oral; details: in vivo
Procedure, shortened: (§2)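 Female C57BL/6J mice gavaged with 200 mg/kg in corn oil or vehicle (n = 5); 24-h urine collected in metabolic cages. 50 μl urine deproteinized with MeOH. Analysis with and without deconjugation.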

Plasma [3] = experiment: Drug metabolism in A/J mouse plasma assessed as sulfated form of metabolite formation at 200 mg/kg, po after 2 to 4 hrs by HPLC analysis; details: in vivo
[4] = Drug excretion in C57BL/6J mouse feces assessed as 1-(4'-hydroxy-3'-methoxyphenyl)-decan-3-ol formation at 200 mg/kg, po by HPLC-ECD analysis relative to control; format: ADME, organism-based; parameters: dose 200 mg/kg, route oral; details: in vivo
Procedure, shortened: (§3)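 Female C57BL/6J mice gavaged once with 200 mg/kg in corn oil, or corn oil alone (n = 5 each). 24-h feces collected in metabolic cages. Feces extracted by sonication 90 min in MeOH/H2O (50/50) + 0.1% acetic acid, centrifuged, diluted fivefold. Analysed by HPLC with electrochemical array detection (Gemini C18, phosphate/acetonitrile/THF gradient), compared against vehicle controls.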

[5] = Drug excretion in C57BL/6J mouse feces assessed as 5-methylthio-1-(4'-hydroxy-3'-methoxyphenyl)-decan-3-ol formation at 200 mg/kg, po by HPLC-ECD analysis relative to control; format: ADME, organism-based; parameters: dose 200 mg/kg, route oral; details: in vivo; procedure, shortened: as §3
Plasma [6] = experiment: Drug metabolism in A/J mouse plasma assessed as glucuronidated form of metabolite formation at 200 mg/kg, po after 2 to 4 hrs by HPLC-ECD analysis; details: in vivo
[7] = Drug recovery in C57BL/6J mouse urine assessed as sulfated form of metabolite formation at 200 mg/kg, po by LC/MS analysis; format: ADME, organism-based; parameters: dose 200 mg/kg, route oral; details: in vivo; procedure, shortened: as §2
HT-29 [8] = experiment: Drug metabolism in human HT-29 cells assessed as 1-(4'-hydroxy-3'-methoxyphenyl)-decan-3-one formation at 10 uM by HPLC-ECD analysis; format: ADME, cell-based; details: ht-29, 10 µM
Procedure, shortened: (§4)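 Cells (1.0 × 10⁶) attached 24 h in six-well plates, then exposed to 10 μM final in McCoy's 5A with 10% FBS. Extracted with equal volume acetonitrile, diluted 5-fold, analysed by HPLC with electrochemical detection.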

[9] = Drug excretion in C57BL/6J mouse feces assessed as 2-((2R)-2-amino-3-(3-hydroxy-1-(4-hydroxy-3-methoxyphenyl)decan-5-ylthio)propanamido)acetic acid formation at 200 mg/kg, po by HPLC-ECD analysis relative to control; format: ADME, organism-based; parameters: dose 200 mg/kg, route oral; details: in vivo; procedure, shortened: as §3
HCT-116 [10] = experiment: Induction of apoptosis in human HCT116 cells assessed as apoptotic cells at 10 uM after 24 hrs by TUNEL assay; format: functional; procedure, shortened: as §1
[11] = Drug metabolism in human H1299 cells assessed as 1-(4'-hydroxy-3'-methoxyphenyl)-decan-3-one formation at 10 uM after 24 hrs by HPLC-ECD analysis; format: ADME, cell-based; details: nci-h1299, 24 h; procedure, shortened: as §4
[12] = Drug excretion in C57BL/6J mouse feces assessed as 1-(4'-hydroxy-3'-methoxyphenyl)-decan-3-one formation at 200 mg/kg, po by HPLC analysis relative to control; format: ADME, organism-based; parameters: dose 200 mg/kg, route oral; details: in vivo; procedure, shortened: as §3
[13] = Drug recovery in C57BL/6J mouse urine assessed as glucuronidated form of metabolite formation at 200 mg/kg, po by HPLC-ECD analysis; format: ADME, organism-based; parameters: dose 200 mg/kg, route oral; details: in vivo; procedure, shortened: as §2
[14] = Drug excretion in C57BL/6J mouse feces assessed as (2R)-2-acetamido-3-(3-hydroxy-1-(4-hydroxy-3-methoxyphenyl)decan-5-ylthio)propanoic acid formation at 200 mg/kg, po by HPLC-ECD analysis relative to control; format: ADME, organism-based; parameters: dose 200 mg/kg, route oral; details: in vivo; procedure, shortened: as §3
HCT-116 [15] = experiment: Induction of apoptosis in human HCT116 cells assessed as apoptotic cells at 20 uM after 24 hrs by TUNEL assay; format: functional; procedure, shortened: as §1
[16] = Drug metabolism in human HCT116 cells assessed as 1-(4'-hydroxy-3'-methoxyphenyl)-decan-3-ol formation at 10 uM after 24 hrs by HPLC-ECD analysis; format: ADME, cell-based; details: hct-116, 24 h; procedure, shortened: as §4
[17] = Drug metabolism in human H1299 cells assessed as 1-(4'-hydroxy-3'-methoxyphenyl)-decan-3-ol formation at 10 uM after 24 hrs by HPLC-ECD analysis; format: ADME, cell-based; details: nci-h1299, 24 h; procedure, shortened: as §4
[18] = Drug metabolism in mouse CL-13 cells assessed as 1-(4'-hydroxy-3'-methoxyphenyl)-decan-3-ol formation at 10 uM after 24 hrs by HPLC-ECD analysis; format: ADME, cell-based; details: cl-13, 24 h; procedure, shortened: as §4
HT-29 [19] = experiment: Drug metabolism in human HT-29 cells assessed as 1-(4'-hydroxy-3'-methoxyphenyl)-decan-3-ol formation at 10 uM by HPLC-ECD analysis; format: ADME, cell-based; details: ht-29, 10 µM; procedure, shortened: as §4
[20] = Drug excretion in C57BL/6J mouse feces assessed as 3',4'-dihydroxyphenyl-decan-3-one formation at 200 mg/kg, po by HPLC-ECD analysis relative to control; format: ADME, organism-based; parameters: dose 200 mg/kg, route oral; details: in vivo; procedure, shortened: as §3
Plasma [21] = experiment: Drug metabolism in C57BL/6J mouse plasma assessed as sulfated form of metabolite formation at 200 mg/kg, po after 2 to 4 hrs by LC/MS analysis; format: ADME, organism-based; parameters: dose 200 mg/kg, route oral; details: in vivo
Plasma [22] = experiment: Drug metabolism in A/J mouse plasma assessed as glucuronidated form of metabolite formation at 200 mg/kg, po after 2 to 4 hrs by LC/MS analysis; details: in vivo
[23] = Drug excretion in C57BL/6J mouse feces assessed as 5-N-acetylcysteinyl-[6]-shogaol formation at 200 mg/kg, po by HPLC-ECD analysis relative to control; format: ADME, organism-based; parameters: dose 200 mg/kg, route oral; details: in vivo; procedure, shortened: as §3
[24] = Antioxidant activity assessed as DPPH radical scavenging activity; format: physicochemical
[25] = Drug excretion in C57BL/6J mouse feces assessed as (2R)-2-amino-3-(3-hydroxy-1-(4-hydroxy-3-methoxyphenyl)decan-5-ylthio)propanoic acid formation at 200 mg/kg, po by HPLC-ECD analysis relative to control; format: ADME, organism-based; parameters: dose 200 mg/kg, route oral; details: in vivo; procedure, shortened: as §3
[26] = Cytotoxicity against human HCT116 cells assessed as growth inhibition after 24 hrs by MTT assay; format: functional, cell-based; details: HCT-116, 24 h
Procedure, shortened: (§5)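 Cells seeded at 3000/well, attached 24 h at 37°C, then exposed to test agents (0–80 μM, 0.1% DMSO final) for 24 h in McCoy's 5A with 10% FBS. Medium replaced with 2.41 mM MTT for 3 h at 37°C; formazan dissolved in DMSO, absorbance 550 nm. Viability as percentage of DMSO control; mean ± S.D., n = 6.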

[27] = Drug metabolism in mouse CL-13 cells assessed as 1-(4'-hydroxy-3'-methoxyphenyl)-decan-3-one formation at 10 uM by HPLC-ECD analysis; format: ADME, cell-based; details: cl-13, 10 µM; procedure, shortened: as §4
[28] = Drug recovery in C57BL/6J mouse urine assessed as sulfated form of metabolite formation at 200 mg/kg, po by HPLC-ECD analysis; format: ADME, organism-based; parameters: dose 200 mg/kg, route oral; details: in vivo; procedure, shortened: as §2
[29] = Drug excretion in C57BL/6J mouse feces assessed as 5-methoxy-1-(4'-hydroxy-3'-methoxyphenyl)-decan-3-one formation at 200 mg/kg, po by HPLC-ECD analysis relative to control; format: ADME, organism-based; parameters: dose 200 mg/kg, route oral; details: in vivo; procedure, shortened: as §3
[30] = Drug metabolism in human HCT116 cells assessed as 1-(4'-hydroxy-3'-methoxyphenyl)-decan-3-one formation at 10 uM after 24 hrs by HPLC-ECD analysis; format: ADME, cell-based; details: hct-116, 24 h; procedure, shortened: as §4
[31] = Cytotoxicity against human H1299 cells assessed as growth inhibition after 24 hrs by MTT assay; format: functional, cell-based; details: NCI-H1299, 24 h; procedure, shortened: as §5
[32] = Drug excretion in C57BL/6J mouse feces assessed as 1-(4'-hydroxy-3'-methoxyphenyl)-4-decen-3-ol formation at 200 mg/kg, po by HPLC-ECD analysis relative to control; format: ADME, organism-based; parameters: dose 200 mg/kg, route oral; details: in vivo; procedure, shortened: as §3
NCI-H1299 [33] = experiment: Induction of apoptosis in human H1299 cells assessed as apoptotic cells at 20 uM after 24 hrs by TUNEL assay; format: functional; procedure, shortened: as §1
[34] = Drug excretion in C57BL/6J mouse feces assessed as 5-methylthio-1-(4'-hydroxy-3'-methoxyphenyl)-decan-3-one formation at 200 mg/kg, po by HPLC analysis relative to control; format: ADME, organism-based; parameters: dose 200 mg/kg, route oral; details: in vivo; procedure, shortened: as §3
[35] = Drug metabolism in human HCT116 cells assessed as 1-(4'-hydroxy-3'-methoxyphenyl)-4-decen-3-ol formation at 10 uM after 24 hrs by HPLC-ECD analysis; format: ADME, cell-based; details: hct-116, 24 h; procedure, shortened: as §4
[36] = Drug excretion in C57BL/6J mouse feces assessed as 5-cysteinyl-[6]-shogaol formation at 200 mg/kg, po by HPLC-ECD analysis relative to control; format: ADME, organism-based; parameters: dose 200 mg/kg, route oral; details: in vivo; procedure, shortened: as §3
[37] = Drug level in C57BL/6J mouse feces treated with [6]-shogaol at 200 mg/kg, po by HPLC-ECD analysis relative to control; format: ADME, organism-based; parameters: dose 200 mg/kg, route oral; details: in vivo; procedure, shortened: as §3

Drug recovery [2]: metabolite_detected | Drug metabolism (Plasma [3]): metabolite_detected | Drug excretion [4]: metabolite_detected | Drug excretion [5]: metabolite_detected | Drug metabolism (Plasma [6]): metabolite_detected | Drug recovery [7]: metabolite_detected | Drug metabolism (HT-29 [8]): metabolite_detected | Drug excretion [9]: metabolite_detected | Drug metabolism [11]: metabolite_detected | Drug excretion [12]: metabolite_detected | Drug recovery [13]: metabolite_detected | Drug excretion [14]: metabolite_detected | Drug metabolism [16]: metabolite_detected | Drug metabolism [17]: metabolite_detected | Drug metabolism [18]: metabolite_detected | Drug metabolism (HT-29 [19]): metabolite_detected | Drug excretion [20]: metabolite_detected | Drug metabolism (Plasma [21]): metabolite_detected | Drug metabolism (Plasma [22]): metabolite_detected | Drug excretion [23]: metabolite_detected | IC50 [24]: 8 µM | Drug excretion [25]: metabolite_detected | Drug metabolism [27]: metabolite_detected | Drug recovery [28]: metabolite_detected | Drug excretion [29]: metabolite_detected | Drug metabolism [30]: metabolite_detected | Drug excretion [32]: metabolite_detected | Drug excretion [34]: metabolite_detected | Drug metabolism [35]: metabolite_detected | Drug excretion [36]: metabolite_detected
Structure (SMILES): CCCCC/C=C/C(=O)CCc1ccc(O)c(OC)c1 [SHOGAOL]
Activity (NCI-H1299 [1]): 5.2% | Activity (HCT-116 [10]): 10.3% | Activity (HCT-116 [15]): 31.2% | IC50 [26]: 18.7 µM | IC50 [31]: 16.9 µM | Activity (NCI-H1299 [33]): 31.6%

Drug excretion [37]: metabolite_detected
Structure (SMILES): CCCCCC(CC(O)CCc1ccc(O)c(OC)c1)SC (centres undefined)

Drug excretion [37]: metabolite_detected
Structure (SMILES): CCCCCC(CC(=O)CCc1ccc(O)c(OC)c1)SCC(NC(C)=O)C(=O)O (centres undefined)

IC50 [24]: 20 µM
Structure (SMILES): CCCCCCC[C@H](O)CC(=O)CCc1ccc(O)c(OC)c1
